In brackets after ≈: the same amount, converted by molar mass. Bounds are passed on as bounds.

The MIC50 is the lowest concentration that inhibits either 50% of growth or 50% of the strains tested, depending on the study.

This experiment relates to Mycobacterium tuberculosis variant bovis. The experiment is described as follows: Antimycobacterial activity against Mycobacterium bovis AN5 assessed as growth inhibition after 6 days by luciferase reporter gene assay. It is filed as functional. The note with it: AN5, 144 h. Put shortly: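 Mycobacteria carrying the pSMT1 luciferase reporter plasmid. Compounds came from 10 mM DMSO stocks and were serially diluted in 7H9 + 10% FCS. Thawed bacteria were filtered, recovered 1 h at 37 °C, then added at 50 000 RLU/mL. After 6 days of culture, light was read for 10 s after adding 1% n-decanal. Triplicates were run, and MIC50 was the concentration giving 50% growth inhibition.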
Background: A reporter such as luciferase makes a cellular process visible.
On to `O=Cc1ccc(OCCCOc2ccc(C=O)cc2)cc1`, for which the MIC50 was found to be 2.65 µM (≈ 0.753 µg/mL).
As for `O=Cc1ccc(OCCCCOc2ccc(C=O)cc2)cc1`, the MIC50 was determined as 2.51 µM (≈ 0.749 µg/mL).
The value for `O=Cc1ccc(OCCCCCOc2ccc(C=O)cc2)cc1` was 1.69 µM (≈ 0.528 µg/mL).
As for `O=Cc1ccc(OCCCCCCOc2ccc(C=O)cc2)cc1`, the MIC50 is 0.94 µM (≈ 0.307 µg/mL).
With `O=Cc1ccc(OCCCCCCCOc2ccc(C=O)cc2)cc1`, the MIC50 worked out at 0.97 µM (≈ 0.33 µg/mL).
`O=Cc1ccc(OCCCCCCCCOc2ccc(C=O)cc2)cc1`: the MIC50 was found to be 0.95 µM (≈ 0.337 µg/mL).
The value for `O=Cc1ccc(OCCCCCCCCCOc2ccc(C=O)cc2)cc1` was 1.01 µM (≈ 0.372 µg/mL); that for `O=Cc1ccc(OCCCCCCCCCCOc2ccc(C=O)cc2)cc1` was 0.81 µM (≈ 0.31 µg/mL); that for `O=Cc1ccc(OCCCCCCCCCCCOc2ccc(C=O)cc2)cc1` was 0.71 µM (≈ 0.282 µg/mL).
For `O=Cc1ccc(OCCCCCCCCCCCCOc2ccc(C=O)cc2)cc1`, the MIC50 was determined as 0.64 µM (≈ 0.263 µg/mL).
The figure for `O=Cc1ccc(OCOc2ccc(C=O)cc2)cc1` is 2.93 µM (≈ 0.751 µg/mL); for `O=Cc1ccc(OCCOc2ccc(C=O)cc2)cc1` it is 2.41 µM (≈ 0.651 µg/mL).
As to `NNC(=O)c1ccncc1` [ISONIAZID], the MIC50 was less than 0.1 µM.

These data come from ChEMBL document CHEMBL2380272, “Biological evaluation of bisbenzaldehydes against four Mycobacterium species” (Eur J Med Chem, 2013).
